{"data": "Experimental data collected from several papers", "target": "Serine/threonine-protein kinase Nek1 (NEK1, Homo sapiens, UniProt Q96PY6)", "Residues used in one study (Q96PY6 1-1258)": "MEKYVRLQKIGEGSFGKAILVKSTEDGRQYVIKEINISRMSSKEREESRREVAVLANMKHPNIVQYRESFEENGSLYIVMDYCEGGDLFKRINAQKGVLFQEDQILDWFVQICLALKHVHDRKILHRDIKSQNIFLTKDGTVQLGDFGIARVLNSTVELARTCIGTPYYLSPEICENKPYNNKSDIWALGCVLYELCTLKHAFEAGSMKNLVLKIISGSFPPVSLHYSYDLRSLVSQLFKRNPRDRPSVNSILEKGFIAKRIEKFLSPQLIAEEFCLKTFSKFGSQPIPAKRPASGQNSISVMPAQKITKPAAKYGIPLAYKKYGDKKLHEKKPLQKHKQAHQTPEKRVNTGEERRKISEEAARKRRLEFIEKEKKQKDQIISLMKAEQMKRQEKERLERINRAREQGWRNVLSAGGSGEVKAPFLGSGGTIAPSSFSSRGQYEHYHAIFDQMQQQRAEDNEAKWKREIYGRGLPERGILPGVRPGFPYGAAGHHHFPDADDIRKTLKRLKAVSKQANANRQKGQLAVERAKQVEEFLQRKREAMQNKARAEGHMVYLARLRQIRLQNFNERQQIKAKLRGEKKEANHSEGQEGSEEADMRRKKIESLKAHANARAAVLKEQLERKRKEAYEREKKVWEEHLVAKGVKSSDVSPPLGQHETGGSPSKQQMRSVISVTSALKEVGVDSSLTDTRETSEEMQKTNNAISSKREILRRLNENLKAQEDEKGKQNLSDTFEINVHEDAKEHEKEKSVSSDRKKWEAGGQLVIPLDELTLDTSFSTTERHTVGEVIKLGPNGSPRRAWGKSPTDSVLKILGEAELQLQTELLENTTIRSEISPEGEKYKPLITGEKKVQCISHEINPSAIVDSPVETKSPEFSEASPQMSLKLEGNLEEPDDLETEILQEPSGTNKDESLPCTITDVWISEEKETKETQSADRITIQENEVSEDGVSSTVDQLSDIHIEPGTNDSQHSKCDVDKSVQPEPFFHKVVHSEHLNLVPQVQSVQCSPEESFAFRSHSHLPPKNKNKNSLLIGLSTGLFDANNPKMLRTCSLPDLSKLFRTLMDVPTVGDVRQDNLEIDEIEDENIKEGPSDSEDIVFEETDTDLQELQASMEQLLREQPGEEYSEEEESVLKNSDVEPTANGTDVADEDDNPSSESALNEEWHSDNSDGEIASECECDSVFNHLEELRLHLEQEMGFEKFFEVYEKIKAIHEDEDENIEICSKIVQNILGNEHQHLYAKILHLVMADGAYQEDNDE", "note": "Compare with care: the assays were run in different laboratories."}
{"Compound": "CCCCC(=O)Nc1ccc(-c2ccc3ncn(CCC)c(=O)c3c2)cn1", "observed": "binding", "technique": "competition with immobilised ligand", "concentration": "0.5 µM", "quantity": "remaining binding", "result": "95%"}
{"Compound": "C[C@H]1CC[C@H](n2c3cnccc3c3cnc(Nc4ccc5c(n4)CCN(C(=O)CO)C5)nc32)CC1", "observed": "cell-free assay", "concentration": "1 µM", "quantity": "remaining signal", "result": "85%"}
{"Compound": "C1=C/COCc2cc(ccc2OCCN2CCCC2)Nc2nccc(n2)-c2cccc(c2)COC/1", "observed": "binding", "concentration": "0.1 µM", "quantity": "remaining binding", "result": "98%"}
{"Compound": "C#Cc1cc(-c2cc(Nc3nc(N[C@@H](C)c4ccc(F)cn4)ncc3Cl)n[nH]2)ccc1C=O", "observed": "enzyme activity", "mode": "inhibitor", "concentration": "0.2 µM", "quantity": "inhibition", "result": "70.2%"}
{"Compound": "COc1ccc2oc(-c3ccc4nc(N)oc4c3)c/c(=N\\c3ccccc3NC(=O)CCN)c2c1", "observed": "binding", "concentration": "1 µM", "quantity": "remaining binding", "result": "108%"}
{"Compound": "CC#CC(=O)N1CCC[C@H]1c1nc(-c2ccc(C(=O)Nc3ccccn3)cc2)c2c(N)nccn12", "observed": "enzyme activity", "mode": "inhibitor", "concentration": "1 µM", "quantity": "inhibition", "result": "8%"}
{"Compound": "COc1ccc2[nH]c3c4[nH]c5ccc(OC)cc5c4c4c(c3c2c1)C(=O)NC4=O", "observed": "binding", "concentration": "1 µM", "quantity": "remaining binding", "result": "100%"}
{"Compound": "Cc1cc(O)c(-c2ccc([C@@H](C)CN(C)C)cc2)c2c1[nH]c(=O)c1sccc12", "observed": "enzyme activity", "mode": "inhibitor", "concentration": "0.1 µM", "quantity": "inhibition", "result": "-3.68%"}
{"Compound": "CO[C@@H]1[C@H](N(C)C(=O)c2ccccc2)C[C@H]2O[C@]1(C)n1c3ccccc3c3c4c(c5c6ccccc6n2c5c31)C(=O)NC4", "observed": "enzyme activity", "mode": "inhibitor", "concentration": "1 µM", "quantity": "inhibition", "result": "0%"}
